Each structure is given as a SMILES string. Calls of active or inactive are those of the source. No cut-off for these calls is given here.

The subject of the assay is DNA. Put plainly: Binding affinity to calf thymus DNA assessed as DNA intercalation at 50 uM by fluorescence spectrophotometry. Format: nucleic-acid assay. Conditions: Bos taurus. The method, boiled down: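 Fluorescence titration: increasing ct-DNA added to compound in phosphate buffer (pH 7.0); decrease in emission band at 500 nm monitored; binding constant derived from titration data by Benesi–Hildebrand method.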

As to `CN(C)CCN1C(=O)c2cccc3cc(N)cc(c23)C1=O`, the result was Active.

The record behind these values is ChEMBL document CHEMBL2424551, “Synthesis, in vitro evaluation and molecular modelling of naphthalimide analogue as anticancer agents” (2013).
